Laboratory results published in ChEMBL document CHEMBL1122246, “Analgesic narcotic antagonists. 15. Potent narcotic agonist 7 beta-(arylalkyl)-4,5 alpha-epoxymorphinans” (1983).

Tested on: Mus musculus
Experiment: Narcotic agonist activity using acetic acid induced writhing in the mouse upon subcutaneous administration
Assay type: functional
Settings: not given
Outline: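 Mouse acetic acid writhing test with subcutaneous dosing. Salt forms were given in distilled water; free bases were dissolved by adding 1 N HCl and then diluted.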

SMILES | ED50 [µM/kg]
COc1ccc2c3c1O[C@H]1[C@H]4OC[C@@]4(C(O)c4ccccc4)CC4[C@@H](C2)N(C)CC[C@@]341 (stereo partly specified) | 11.9

Same assay, conditions: Mus musculus, sc; read-out: ED50

SMILES | ED50 [µmol/kg]
OC[C@@]1(CCCCCc2ccccc2)CC2C3Cc4ccc(O)c5c4C2(CCN3CC2CCC2)C(O5)[C@@H]1O (stereo partly specified) | > 18
Oc1ccc2c3c1OC1[C@H]4OC[C@@]4(CCCc4ccccc4)CC4C(C2)N(CC2CCC2)CCC341 (stereo partly specified) | 0.06
COc1ccc2c3c1OC1[C@H](O)[C@](CO)(CCCc4ccccc4)CC4C(C2)N(CC2CCC2)CCC341 (stereo partly specified) | 0.04
CC[C@]1(CO)CC2C3Cc4ccc(OC)c5c4C2(CCN3C)C(O5)[C@@H]1O (stereo partly specified) | 2.7
COc1ccc2c3c1OC1[C@H]4OC[C@@]4(CCCCc4ccccc4)CC4C(C2)N(C)CCC341 (stereo partly specified) | 0.005
COc1ccc2c3c1OC1[C@H](O)[C@](CO)(CCCCCc4ccccc4)CC4C(C2)N(CC2CCC2)CCC341 (stereo partly specified) | 0.3
COc1ccc2c3c1OC1[C@H](O)[C@](CO)(CCCc4ccccc4)CC4C(C2)N(CC2CC2)CCC341 (stereo partly specified) | 0.13
CN1CCC23c4c5ccc(O)c4OC2[C@H]2OC[C@@]2(CCc2ccccc2)CC3C1C5 (stereo partly specified) | 0.048
OC[C@@]1(CCCCc2ccccc2)CC2C3Cc4ccc(O)c5c4C2(CCN3CC2CC2)C(O5)[C@@H]1O (stereo partly specified) | 11
COc1ccc2c3c1OC1C(=O)[C@](C)(CCCCc4ccccc4)CC4C(C2)N(CC2CCC2)CCC314 (stereo partly specified) | 5.6
CN1CCC23c4c5ccc(O)c4OC2[C@H](O)[C@](CO)(CCc2ccccc2)CC3C1C5 (stereo partly specified) | 0.004
COc1ccc2c3c1OC1[C@H]4OC[C@@]4(CCCCCc4ccccc4)CC4C(C2)N(C)CCC341 (stereo partly specified) | 1.3
C=C[C@]1(CO)CC2C3Cc4ccc(OC)c5c4C2(CCN3C)C(O5)[C@@H]1O (stereo partly specified) | > 28
CCCC[C@]1(CO)CC2C3Cc4ccc(O)c5c4C2(CCN3C)C(O5)[C@@H]1O (stereo partly specified) | 0.56
COc1ccc2c3c1OC1[C@H]4OC[C@@]4(CCCc4ccccc4)CC4C(C2)N(C)CCC341 (stereo partly specified) | 0.046
COc1ccc2c3c1OC1[C@H](O)[C@](CO)(CCc4ccccc4)CC4C(C2)N(CC2CCC2)CCC341 (stereo partly specified) | 0.7
COc1ccc2c3c1OC1[C@H](O)[C@](CO)(CCCCCCc4ccccc4)CC4C(C2)N(C)CCC341 (stereo partly specified) | 4.5
Oc1ccc2c3c1OC1C4OC[C@@]4(CCc4ccccc4)CC4C(C2)N(CC2CCC2)CCC341 (single isomer, unassigned) | 0.39
CN1CCC23c4c5ccc(O)c4OC2[C@H](O)[C@](CO)(CCCCCCc2ccccc2)CC3C1C5 (stereo partly specified) | > 19
COc1ccc2c3c1OC1[C@H]4OC[C@@]4(CCCCc4ccccc4)CC4C(C2)N(CC2CC2)CCC341 (stereo partly specified) | 0.61
COc1ccc2c3c1OC1[C@H](O)[C@](CO)(CCCCc4ccccc4)CC4C(C2)N(C)CCC341 (stereo partly specified) | 0.014
COc1ccc2c3c1OC1C4OC[C@@]4(CCc4ccccc4)CC4C(C2)N(CC2CC2)CCC341 (single isomer, unassigned) | 0.57

SMILES | ED50 [µmol/kg]
Oc1ccc2c3c1OC1C4OC[C@@]4(CCCCc4ccccc4)CC4C(C2)N(CC2CCC2)CCC341 (single isomer, unassigned) | 0.05
COc1ccc2c3c1O[C@H]1C(=O)CC[C@H]4[C@@H](C2)N(C)CC[C@]314 [HYDROCODONE] | 2.4
CCCC[C@]1(CO)CC2C3Cc4ccc(OC)c5c4C2(CCN3C)C(O5)[C@@H]1O (stereo partly specified) | 13.7
OC[C@@]1(CCc2ccccc2)CC2C3Cc4ccc(O)c5c4C2(CCN3CC2CCC2)C(O5)[C@@H]1O (stereo partly specified) | 2.5
COc1ccc2c3c1OC1[C@H](O)[C@](CO)(CCCCc4ccccc4)CC4C(C2)N(CC2CCC2)CCC341 (stereo partly specified) | 0.52
COc1ccc2c3c1OC1[C@@H](O)[C@](C)(CCCCc4ccccc4)CC4C(C2)N(CC2CC2)CCC341 (stereo partly specified) | 0.5
OC[C@@]1(CCCc2ccccc2)CC2C3Cc4ccc(O)c5c4C2(CCN3CC2CC2)C(O5)[C@@H]1O (stereo partly specified) | 0.47
CN1CCC23c4c5ccc(O)c4OC2[C@H]2OC[C@@]2(CCCc2ccccc2)CC3C1C5 (stereo partly specified) | 0.019
COc1ccc2c3c1OC1[C@H](O)[C@](CO)(CCCc4ccccc4)CC4C(C2)N(C)CCC341 (stereo partly specified) | 0.39
COc1ccc2c3c1OC1[C@H]4OC[C@@]4(CCc4ccccc4)CC4C(C2)N(CC2CCC2)CCC341 (stereo partly specified) | > 16
C[C@@]1(CCc2ccccc2)CC2C3Cc4ccc(O)c5c4C2(CCN3CC2CCC2)C(O5)C1=O (stereo partly specified) | 0.04
Oc1ccc2c3c1OC1[C@H]4OC[C@@]4(CCCCc4ccccc4)CC4C(C2)N(CC2CC2)CCC341 (stereo partly specified) | 0.015
COc1ccc2c3c1OC1[C@@H](O)[C@](C)(CCc4ccccc4)CC4C(C2)N(CC2CCC2)CCC341 (stereo partly specified) | 1
COc1ccc2c3c1OC1[C@H](O)[C@](CO)(CCCCCc4ccccc4)CC4C(C2)N(CC2CC2)CCC341 (stereo partly specified) | 0.4
COc1ccc2c3c1OC1[C@H](O)[C@@](C=CCCCc4ccccc4)(CO)CC4C(C2)N(C)CCC341 (stereo partly specified) | 4
COc1ccc2c3c1O[C@H]1[C@@H](O)C=C[C@H]4[C@@H](C2)N(C)CC[C@@]341 [CODEINE] | 10.3
COc1ccc2c3c1OC1[C@H]4OC[C@@]4(CCCc4ccccc4)CC4C(C2)N(CC2CCC2)CCC341 (stereo partly specified) | 4.4
COc1ccc2c3c1OC1[C@H](O)[C@](CO)(CCc4ccccc4)CC4C(C2)N(CC2CC2)CCC341 (stereo partly specified) | 0.61
COc1ccc2c3c1OC1[C@H](O)[C@](CO)(CCCCCc4ccccc4)CC4C(C2)N(C)CCC341 (stereo partly specified) | 2.3
CN1CCC23c4c5ccc(O)c4OC2[C@H](O)[C@](CO)(CCCc2ccccc2)CC3C1C5 (stereo partly specified) | 0.85
CN1CCC23c4c5ccc(O)c4OC2[C@H]2OC[C@@]2(CCCCCc2ccccc2)CC3C1C5 (stereo partly specified) | 0.028
Oc1ccc2c3c1OC1C4OC[C@@]4(CCCc4ccccc4)CC4C(C2)N(CC2CC2)CCC341 (single isomer, unassigned) | 0.003

SMILES | ED50 [µmol/kg]
CN1CCC23c4c5ccc(O)c4OC2[C@H](O)[C@](CO)(CCCCCc2ccccc2)CC3C1C5 (stereo partly specified) | 12
COc1ccc2c3c1OC1[C@H]4OC[C@@]4(CCCCc4ccccc4)CC4C(C2)N(CC2CCC2)CCC341 (stereo partly specified) | 2.8
COc1ccc2c3c1OC1[C@H](O)[C@@](/C=C/CCCCc4ccccc4)(CO)CC4C(C2)N(C)CCC341 (stereo partly specified) | 13.9
COc1ccc2c3c1OC1[C@H](O)[C@@](/C=C/Cc4ccccc4)(CO)CC4C(C2)N(C)CCC341 (stereo partly specified) | 1.1
CN1CCC23c4c5ccc(O)c4OC2[C@H]2OC[C@@]2(CCCCc2ccccc2)CC3C1C5 (stereo partly specified) | 0.024
COc1ccc2c3c1OC1[C@H]4OC[C@@]4(CCc4ccccc4)CC4C(C2)N(C)CCC341 (stereo partly specified) | 0.9
OC[C@@]1(CCCCc2ccccc2)CC2C3Cc4ccc(O)c5c4C2(CCN3CC2CCC2)C(O5)[C@@H]1O (stereo partly specified) | 21.3
CN1CCC23c4c5ccc(O)c4OC2[C@H](O)[C@](CO)(CCCCc2ccccc2)CC3C1C5 (stereo partly specified) | 0.003
C[C@@]1(CCCCc2ccccc2)CC2C3Cc4ccc(O)c5c4C2(CCN3CC2CCC2)C(O5)C1=O (stereo partly specified) | 0.17
COc1ccc2c3c1O[C@H]1[C@H](O)[C@](CO)(C(O)c4ccccc4)CC4[C@@H](C2)N(C)CC[C@@]341 (stereo partly specified) | 2.3
COc1ccc2c3c1OC1[C@H](O)[C@](CO)(CCCCc4ccccc4)CC4C(C2)N(CC2CC2)CCC341 (stereo partly specified) | 0.22
Oc1ccc2c3c1OC1C4OC[C@@]4(CCc4ccccc4)CC4C(C2)N(CC2CC2)CCC341 (single isomer, unassigned) | 0.04
COc1ccc2c3c1OC1C(=O)[C@](C)(CCCCc4ccccc4)CC4C(C2)N(CC2CC2)CCC314 (stereo partly specified) | 2
OC[C@@]1(CCc2ccccc2)CC2C3Cc4ccc(O)c5c4C2(CCN3CC2CC2)C(O5)[C@@H]1O (stereo partly specified) | 0.95
OC[C@@]1(CCCCCc2ccccc2)CC2C3Cc4ccc(O)c5c4C2(CCN3CC2CC2)C(O5)[C@@H]1O (stereo partly specified) | > 19
C[C@@]1(CCCCc2ccccc2)CC2C3Cc4ccc(O)c5c4C2(CCN3CC2CC2)C(O5)C1=O (stereo partly specified) | 0.11
COc1ccc2c3c1OC1[C@H](O)[C@](CO)(CCc4ccccc4)CC4C(C2)N(C)CCC341 (stereo partly specified) | 0.028
COc1ccc2c3c1OC1C(=O)[C@](C)(CCc4ccccc4)CC4C(C2)N(CC2CCC2)CCC314 (stereo partly specified) | 0.19
OC[C@@]1(CCCc2ccccc2)CC2C3Cc4ccc(O)c5c4C2(CCN3CC2CCC2)C(O5)[C@@H]1O (stereo partly specified) | 0.57
COc1ccc2c3c1O[C@H]1[C@H]4OC[C@@]4(C(O)c4ccccc4)CC4[C@@H](C2)N(C)CC[C@@]341 (stereo partly specified) | 6.8
COc1ccc2c3c1OC1[C@@H](O)[C@](C)(CCCCc4ccccc4)CC4C(C2)N(CC2CCC2)CCC341 (stereo partly specified) | 11.3
